Measured values reported in ChEMBL document CHEMBL5653631, “A Potent and Selective ULK1 Inhibitor Suppresses Autophagy and Sensitizes Cancer Cells to Nutrient Stress” (iScience, 2018).

Experiments:
[1] = biological target: Cyclin-dependent kinase-like 3 (Homo sapiens) (UniProt Q8IVW4); assay: Inhibition of human recombinant CDKL3 at 500 nM in presence of ATP by radiometric assay relative to control
[2] = biological target: Misshapen-like kinase 1 (Homo sapiens) (UniProt Q8N4C8); assay: Inhibition of human recombinant MINK at 500 nM related to control ULK1
[3] = biological target: Serine/threonine-protein kinase 33 (Homo sapiens) (UniProt Q9BYT3); assay: Inhibition of human recombinant STK33 at 500 nM related to control ULK1
[4] = biological target: Tyrosine-protein kinase Fgr (Homo sapiens) (UniProt P09769); assay: Inhibition of human recombinant FGR at 15 nM in presence of ATP by radiometric assay relative to control
[5] = biological target: T1, Tribbles homolog 2 (Homo sapiens) (UniProt Q92519); assay: Inhibition of human recombinant Trb2 at 15 nM in presence of ATP by radiometric assay relative to control
T1 sequence (whole entry): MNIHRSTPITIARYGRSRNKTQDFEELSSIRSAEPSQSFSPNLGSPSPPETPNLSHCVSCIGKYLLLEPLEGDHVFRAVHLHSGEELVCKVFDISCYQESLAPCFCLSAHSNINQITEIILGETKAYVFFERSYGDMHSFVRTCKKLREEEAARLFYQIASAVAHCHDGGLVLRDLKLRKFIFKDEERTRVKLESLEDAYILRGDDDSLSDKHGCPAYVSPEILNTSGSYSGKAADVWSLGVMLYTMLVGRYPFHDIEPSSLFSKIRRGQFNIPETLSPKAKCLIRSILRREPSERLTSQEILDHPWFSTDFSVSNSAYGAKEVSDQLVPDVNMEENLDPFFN

[6] = biological target: Serine-protein kinase ATM (Homo sapiens) (UniProt Q13315); assay: Inhibition of human recombinant ATM at 15 nM related to control ULK1
Procedure, shortened: (§1)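 Panel of 327 recombinant human kinases, each assayed in vitro by radiometric activity assay in duplicate at a single inhibitor concentration per compound, chosen with reference to its ULK1 inhibition. Activity remaining was expressed as percent of vehicle control, and percent inhibition was calculated as 100 minus percent activity remaining.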

[7] = biological target: Mitogen-activated protein kinase 10 (Homo sapiens) (UniProt P53779); assay: Inhibition of human recombinant JNK3 at 15 nM related to control ULK1
[8] = biological target: MAP kinase-activated protein kinase 2 (Homo sapiens) (UniProt P49137); assay: Inhibition of human recombinant MAPKAPK2 at 15 nM related to control ULK1
[9] = biological target: Serine/threonine-protein kinase 17A (Homo sapiens, UniProt Q9UEE5); assay: Inhibition of human recombinant DRAK1
[10] = biological target: T2, Aurora kinase A (Homo sapiens) (UniProt O14965); assay: Inhibition of human recombinant AurA at 40 nM in presence of ATP by radiometric assay relative to control; procedure, shortened: as §1
T2 sequence (whole entry): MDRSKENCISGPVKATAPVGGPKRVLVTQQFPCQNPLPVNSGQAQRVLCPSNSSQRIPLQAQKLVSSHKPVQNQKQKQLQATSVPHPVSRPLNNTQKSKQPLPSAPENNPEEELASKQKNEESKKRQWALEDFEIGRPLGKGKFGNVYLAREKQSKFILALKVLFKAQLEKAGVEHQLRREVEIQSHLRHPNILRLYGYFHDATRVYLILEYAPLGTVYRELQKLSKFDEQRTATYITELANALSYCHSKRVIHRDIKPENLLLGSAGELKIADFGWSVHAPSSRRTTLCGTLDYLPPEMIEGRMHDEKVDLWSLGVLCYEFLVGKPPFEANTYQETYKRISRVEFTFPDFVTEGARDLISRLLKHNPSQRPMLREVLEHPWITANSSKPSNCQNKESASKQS

[11] = biological target: Serine/threonine-protein kinase 10 (Homo sapiens) (UniProt O94804); assay: Inhibition of human recombinant LOK at 40 nM in presence of ATP by radiometric assay relative to control
[12] = biological target: T3, G protein-coupled receptor kinase 3 (Homo sapiens) (UniProt P35626); assay: Inhibition of human recombinant BARK2 at 40 nM related to control ULK1
T3 sequence (whole entry): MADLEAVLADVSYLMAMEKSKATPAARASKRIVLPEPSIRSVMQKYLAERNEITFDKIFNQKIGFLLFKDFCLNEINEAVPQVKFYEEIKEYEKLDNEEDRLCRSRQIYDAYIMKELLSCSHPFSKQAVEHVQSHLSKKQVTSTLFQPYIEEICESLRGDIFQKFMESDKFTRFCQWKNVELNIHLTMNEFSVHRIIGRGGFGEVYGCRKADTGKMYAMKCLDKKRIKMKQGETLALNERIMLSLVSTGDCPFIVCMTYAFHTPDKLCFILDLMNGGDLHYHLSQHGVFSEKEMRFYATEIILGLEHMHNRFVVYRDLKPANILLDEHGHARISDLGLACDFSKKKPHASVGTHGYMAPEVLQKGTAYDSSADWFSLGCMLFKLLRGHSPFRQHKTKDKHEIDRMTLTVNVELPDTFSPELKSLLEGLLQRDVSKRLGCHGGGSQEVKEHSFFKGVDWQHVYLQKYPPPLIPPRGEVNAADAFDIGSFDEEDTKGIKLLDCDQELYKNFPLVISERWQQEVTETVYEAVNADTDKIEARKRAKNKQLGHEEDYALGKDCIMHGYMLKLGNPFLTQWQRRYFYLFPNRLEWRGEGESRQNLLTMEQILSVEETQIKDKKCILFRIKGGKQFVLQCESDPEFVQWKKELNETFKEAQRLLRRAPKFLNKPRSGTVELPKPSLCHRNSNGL
Procedure, shortened: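 Radiometric activity assays in a panel of 327 human recombinant kinases, each run in duplicate at one inhibitor concentration. Activity remaining is expressed as percent of vehicle control, and percent inhibition is calculated as 100% minus percent activity remaining.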

[13] = biological target: Dual specificity protein kinase CLK3 (Homo sapiens) (UniProt P49761); assay: Inhibition of human recombinant CLK3 at 40 nM related to control ULK1
[14] = biological target: Serine/threonine-protein kinase MARK2 (Homo sapiens) (UniProt Q7KZI7); assay: Inhibition of human recombinant MARK2 at 40 nM related to control ULK1
[15] = biological target: Serine/threonine-protein kinase MRCK beta (Homo sapiens) (UniProt Q9Y5S2); assay: Inhibition of human recombinant MRCKb at 40 nM related to control ULK1
[16] = biological target: Serine/threonine-protein kinase PLK2 (Homo sapiens) (UniProt Q9NYY3); assay: Inhibition of human recombinant PLK2 at 40 nM related to control ULK1
[17] = biological target: NT-3 growth factor receptor (Homo sapiens) (UniProt Q16288); assay: Inhibition of human recombinant TRKC at 40 nM related to control ULK1

Serine/threonine-protein kinase MRCK beta (Homo sapiens), sequence (Q9Y5S2 whole entry): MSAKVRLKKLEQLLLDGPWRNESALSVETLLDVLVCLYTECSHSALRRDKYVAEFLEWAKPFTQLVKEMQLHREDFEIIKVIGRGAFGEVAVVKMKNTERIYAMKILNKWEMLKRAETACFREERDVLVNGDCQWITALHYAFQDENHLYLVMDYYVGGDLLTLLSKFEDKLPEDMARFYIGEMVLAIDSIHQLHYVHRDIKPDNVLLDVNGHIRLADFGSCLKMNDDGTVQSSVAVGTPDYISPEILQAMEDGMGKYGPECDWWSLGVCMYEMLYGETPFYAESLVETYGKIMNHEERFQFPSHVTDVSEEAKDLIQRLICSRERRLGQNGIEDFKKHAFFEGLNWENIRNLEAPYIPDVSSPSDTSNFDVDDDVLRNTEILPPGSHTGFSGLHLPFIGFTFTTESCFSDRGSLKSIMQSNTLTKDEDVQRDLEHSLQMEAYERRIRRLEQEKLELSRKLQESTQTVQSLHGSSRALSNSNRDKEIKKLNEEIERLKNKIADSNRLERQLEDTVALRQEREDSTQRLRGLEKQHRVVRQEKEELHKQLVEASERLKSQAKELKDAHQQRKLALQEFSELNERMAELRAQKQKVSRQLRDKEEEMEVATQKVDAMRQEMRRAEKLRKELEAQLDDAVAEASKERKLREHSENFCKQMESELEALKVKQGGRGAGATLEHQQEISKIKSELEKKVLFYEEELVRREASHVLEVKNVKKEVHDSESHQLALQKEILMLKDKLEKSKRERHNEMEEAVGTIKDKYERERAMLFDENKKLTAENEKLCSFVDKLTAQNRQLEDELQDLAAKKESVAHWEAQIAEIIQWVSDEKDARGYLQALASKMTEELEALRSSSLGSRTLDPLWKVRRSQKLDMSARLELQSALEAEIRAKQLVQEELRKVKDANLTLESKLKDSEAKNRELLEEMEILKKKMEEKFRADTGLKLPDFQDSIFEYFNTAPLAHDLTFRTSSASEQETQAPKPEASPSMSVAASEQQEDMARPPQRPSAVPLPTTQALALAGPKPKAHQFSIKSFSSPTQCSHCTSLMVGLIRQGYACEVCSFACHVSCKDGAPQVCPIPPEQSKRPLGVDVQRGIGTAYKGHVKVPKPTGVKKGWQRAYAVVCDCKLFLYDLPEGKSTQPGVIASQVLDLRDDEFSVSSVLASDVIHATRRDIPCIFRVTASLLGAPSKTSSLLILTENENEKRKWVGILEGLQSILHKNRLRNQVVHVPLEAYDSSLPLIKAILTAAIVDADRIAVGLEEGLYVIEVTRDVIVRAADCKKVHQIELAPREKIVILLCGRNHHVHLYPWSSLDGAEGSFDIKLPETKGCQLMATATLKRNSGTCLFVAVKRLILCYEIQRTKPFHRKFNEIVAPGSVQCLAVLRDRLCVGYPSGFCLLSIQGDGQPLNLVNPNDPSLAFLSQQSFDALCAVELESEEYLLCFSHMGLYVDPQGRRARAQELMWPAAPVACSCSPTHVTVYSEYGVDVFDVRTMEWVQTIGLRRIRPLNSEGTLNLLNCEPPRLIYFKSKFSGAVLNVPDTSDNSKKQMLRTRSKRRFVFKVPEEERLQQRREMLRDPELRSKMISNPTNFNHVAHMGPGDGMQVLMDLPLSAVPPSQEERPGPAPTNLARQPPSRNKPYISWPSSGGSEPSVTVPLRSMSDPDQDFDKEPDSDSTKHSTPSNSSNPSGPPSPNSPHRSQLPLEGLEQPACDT
Serine/threonine-protein kinase MARK2 (Homo sapiens), sequence (Q7KZI7 whole entry): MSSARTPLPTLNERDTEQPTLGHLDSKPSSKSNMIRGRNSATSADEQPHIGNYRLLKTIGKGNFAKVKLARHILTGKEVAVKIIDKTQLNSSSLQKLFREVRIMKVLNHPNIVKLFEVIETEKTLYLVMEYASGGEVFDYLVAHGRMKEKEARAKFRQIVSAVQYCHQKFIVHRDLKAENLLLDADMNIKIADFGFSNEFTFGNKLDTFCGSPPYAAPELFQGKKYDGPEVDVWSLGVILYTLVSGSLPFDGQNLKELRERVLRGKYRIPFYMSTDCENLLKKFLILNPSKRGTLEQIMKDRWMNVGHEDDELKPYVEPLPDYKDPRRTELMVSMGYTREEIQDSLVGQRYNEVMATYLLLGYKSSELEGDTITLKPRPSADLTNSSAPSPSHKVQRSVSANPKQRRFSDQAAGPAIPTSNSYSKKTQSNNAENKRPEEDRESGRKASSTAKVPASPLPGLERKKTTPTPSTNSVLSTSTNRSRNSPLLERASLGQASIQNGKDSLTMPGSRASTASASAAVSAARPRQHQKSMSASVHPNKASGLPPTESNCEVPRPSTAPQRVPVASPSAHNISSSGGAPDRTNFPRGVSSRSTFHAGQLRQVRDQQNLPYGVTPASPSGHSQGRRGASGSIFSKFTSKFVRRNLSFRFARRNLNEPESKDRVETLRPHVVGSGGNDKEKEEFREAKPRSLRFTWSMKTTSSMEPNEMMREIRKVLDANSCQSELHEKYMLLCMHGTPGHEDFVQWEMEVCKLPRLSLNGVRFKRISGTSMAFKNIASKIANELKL
Mitogen-activated protein kinase 10 (Homo sapiens), sequence (P53779 whole entry): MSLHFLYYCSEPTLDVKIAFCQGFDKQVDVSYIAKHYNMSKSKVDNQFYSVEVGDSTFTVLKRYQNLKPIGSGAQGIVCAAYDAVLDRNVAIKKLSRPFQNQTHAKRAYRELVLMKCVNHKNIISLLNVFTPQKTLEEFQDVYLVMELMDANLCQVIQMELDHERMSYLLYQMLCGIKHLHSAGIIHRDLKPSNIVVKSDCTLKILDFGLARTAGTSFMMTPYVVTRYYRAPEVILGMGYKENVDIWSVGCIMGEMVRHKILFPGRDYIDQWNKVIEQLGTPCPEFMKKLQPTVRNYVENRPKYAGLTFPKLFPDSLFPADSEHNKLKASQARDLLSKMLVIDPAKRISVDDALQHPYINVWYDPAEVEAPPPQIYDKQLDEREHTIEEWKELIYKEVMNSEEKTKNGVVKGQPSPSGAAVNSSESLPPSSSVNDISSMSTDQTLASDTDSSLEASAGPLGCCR
Serine/threonine-protein kinase PLK2 (Homo sapiens), sequence (Q9NYY3 whole entry, looked up): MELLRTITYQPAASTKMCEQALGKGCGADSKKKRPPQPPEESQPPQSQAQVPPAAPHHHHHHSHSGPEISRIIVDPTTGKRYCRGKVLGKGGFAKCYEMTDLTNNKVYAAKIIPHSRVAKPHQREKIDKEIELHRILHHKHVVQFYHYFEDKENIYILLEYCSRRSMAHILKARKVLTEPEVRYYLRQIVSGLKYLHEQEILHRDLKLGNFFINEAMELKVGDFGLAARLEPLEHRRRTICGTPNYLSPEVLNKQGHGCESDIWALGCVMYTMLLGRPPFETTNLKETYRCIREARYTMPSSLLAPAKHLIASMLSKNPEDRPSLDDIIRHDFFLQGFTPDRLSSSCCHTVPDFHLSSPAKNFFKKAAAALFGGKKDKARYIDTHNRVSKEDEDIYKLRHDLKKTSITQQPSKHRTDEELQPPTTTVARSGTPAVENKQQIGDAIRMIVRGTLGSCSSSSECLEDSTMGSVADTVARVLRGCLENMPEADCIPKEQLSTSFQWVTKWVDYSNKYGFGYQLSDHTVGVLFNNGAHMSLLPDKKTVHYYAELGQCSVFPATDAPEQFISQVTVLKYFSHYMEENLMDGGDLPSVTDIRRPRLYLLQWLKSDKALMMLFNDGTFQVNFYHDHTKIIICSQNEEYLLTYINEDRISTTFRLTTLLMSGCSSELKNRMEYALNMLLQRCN
Cyclin-dependent kinase-like 3 (Homo sapiens), sequence (Q8IVW4 whole entry, looked up): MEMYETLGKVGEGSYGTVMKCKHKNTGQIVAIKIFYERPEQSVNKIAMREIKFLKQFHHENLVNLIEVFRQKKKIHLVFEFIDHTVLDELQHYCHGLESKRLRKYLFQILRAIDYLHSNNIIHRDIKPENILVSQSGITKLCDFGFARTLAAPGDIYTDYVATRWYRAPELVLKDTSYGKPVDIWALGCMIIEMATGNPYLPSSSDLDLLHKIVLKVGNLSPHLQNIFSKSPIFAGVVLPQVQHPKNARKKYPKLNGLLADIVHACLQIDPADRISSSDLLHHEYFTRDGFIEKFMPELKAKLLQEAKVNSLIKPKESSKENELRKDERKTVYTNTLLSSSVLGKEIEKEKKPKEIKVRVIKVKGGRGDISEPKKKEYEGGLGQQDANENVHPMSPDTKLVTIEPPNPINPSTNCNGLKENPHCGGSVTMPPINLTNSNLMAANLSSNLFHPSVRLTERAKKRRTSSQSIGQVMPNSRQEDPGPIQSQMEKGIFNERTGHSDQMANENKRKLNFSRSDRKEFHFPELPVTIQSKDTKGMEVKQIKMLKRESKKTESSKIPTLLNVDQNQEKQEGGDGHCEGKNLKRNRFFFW
Tyrosine-protein kinase Fgr (Homo sapiens), sequence (P09769 2-529 limits assumed): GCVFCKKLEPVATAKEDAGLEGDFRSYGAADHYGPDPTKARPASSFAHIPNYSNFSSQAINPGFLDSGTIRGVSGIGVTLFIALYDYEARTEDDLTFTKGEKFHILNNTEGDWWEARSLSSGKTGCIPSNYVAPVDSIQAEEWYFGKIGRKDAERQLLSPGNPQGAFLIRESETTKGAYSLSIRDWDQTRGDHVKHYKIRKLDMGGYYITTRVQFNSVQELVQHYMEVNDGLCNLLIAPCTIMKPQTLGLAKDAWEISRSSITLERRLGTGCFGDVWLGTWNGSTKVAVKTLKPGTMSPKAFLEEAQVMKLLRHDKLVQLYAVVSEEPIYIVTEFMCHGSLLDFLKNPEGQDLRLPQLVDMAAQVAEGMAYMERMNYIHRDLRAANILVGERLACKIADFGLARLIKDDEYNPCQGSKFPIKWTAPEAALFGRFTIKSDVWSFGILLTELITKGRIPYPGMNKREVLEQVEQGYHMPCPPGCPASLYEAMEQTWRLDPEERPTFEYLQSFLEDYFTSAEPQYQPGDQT

Question: With `CNC(=O)c1ccccc1Oc1nc(Nc2cc(OC)c(OC)c(OC)c2)ncc1Br` as the molecule, how does the inhibition [1] read?
Answer: Its inhibition is 0%.

Question: What about the fold change (FC) [2] of the same molecule?
Answer: The fold change (FC) was 0.05.

Question: And the fold change (FC) [3]?
Answer: The fold change (FC) was 0.05.

Question: What does the source list for `CC(C)[C@H](NC(=O)c1cc(-c2cnn3cc(-c4ccc(OCCN5CCCCC5)cc4)cnc23)cs1)C(F)(F)F`?
Answer: inhibition [4]: 43%; inhibition [5]: 36%; fold change (FC) [6]: 0.07; fold change (FC) [7]: 0.08; fold change (FC) [8]: 0

Question: With `O=C(N[C@@H](C1CC1)C(F)(F)F)c1cc(-c2cnn3cc(-c4ccc(F)cc4)cnc23)cs1` as the molecule, how does the IC50 [9] read?
Answer: Its IC50 is 14 nM.

Question: And the inhibition [10]?
Answer: The inhibition was 22%.

Question: And the inhibition [11]?
Answer: Its inhibition is 0%.

Question: What about the fold change (FC) [12] of the same molecule?
Answer: The fold change (FC) was 0.1.

Question: What about the fold change (FC) [13] of the same molecule?
Answer: Its fold change (FC) is 0.

Question: What about the fold change (FC) [14] of the same molecule?
Answer: The fold change (FC) was 0.16.

Question: And the fold change (FC) [15]?
Answer: The fold change (FC) was 0.07.

Question: What about the fold change (FC) [16] of the same molecule?
Answer: The fold change (FC) was 0.04.

Question: And the fold change (FC) [17]?
Answer: Its fold change (FC) is 0.
